Experiment [1] relates to Escherichia coli. The experiment can be described thus: Compound was tested in vitro for antibacterial activity against the microbial strain Escherichia coli NIHJ JC-2. It is filed as functional.
Experiment [2] concerns Pseudomonas aeruginosa. The experiment in a line: Compound was tested in vitro for antibacterial activity against the microbial strain Pseudomonas aeruginosa 12. Format: functional.
Experiment [3] concerns Staphylococcus aureus. The experiment can be described thus: Compound was tested in vitro for antibacterial activity against the microbial strain Staphylococcus aureus 209P JC-1. It is filed as functional.
The species entered for experiment [4] is Mus musculus. The experiment in a line: Antibacterial activity (oral efficacy) against systemic infections due to Staphylococcus aureus 50774 microbial strains in mice was determined. Format: functional. In a few lines:
(§1)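 Male Std-ddY mice (20 ± 2 g), in groups of 10 or more, were infected with S. aureus 50774 (iv, 5×10^8 cells), E. coli P-5101 (ip, 9×10^6 cells) or P. aeruginosa 12 (ip, 4×10^3 cells). Compounds were suspended in 0.2% sodium (carboxymethyl)cellulose and dosed orally at 0 and 6 h postinfection. Survival was scored at 2 weeks for S. aureus and at 1 week for the others.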

In experiment [5] the test system is Mus musculus. The experiment can be described thus: Antibacterial activity against Escherichia coli P-5101 microbial strains in mice was determined expressed as ED50 (mg/kg). Format: functional. The essentials: as §1
Experiment [6] deals with Mus musculus. The experiment in a line: Antibacterial activity against Pseudomonas aeruginosa 12 microbial strains in mice was determined expressed as ED50 (mg/kg). Format: functional. In a few lines: as §1
In experiment [7] the test system is Escherichia coli. The experiment in a line: Antibacterial activity against Escherichia coli P-5101 microbial strains was determined expressed as MIC.
The test system of experiment [8] is Pseudomonas aeruginosa. The experiment in a line: Antibacterial activity against Pseudomonas aeruginosa 12 microbial strains; was determined expressed as MIC.
The subject of experiment [9] is Staphylococcus aureus. The experiment in a line: Antibacterial activity against Staphylococcus aureus 50774 microbial strains; was determined expressed as MIC.
Experiment [10] deals with Escherichia coli. The experiment in a line: Antibacterial activity against Escherichia coli P-5101 microbial strains; was determined expressed as MIC.
Experiment [11] deals with Staphylococcus aureus. The experiment can be described thus: Antibacterial activity against Staphylococcus aureus 50774 microbial strains; was determined expressed as MIC. This is another data set of the same source.
Experiment [12] relates to Pseudomonas aeruginosa. The experiment in a line: Compound was tested in vitro for antibacterial activity against the microbial strainP. aeruginosa 12. Format: functional. In a few lines:
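MIC (µg/mL) was determined by twofold agar dilution on Mueller-Hinton agar at pH 7.4. Inocula were about 10⁶ CFU. Growth was read after 20 h incubation at 37 °C.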

≈ marks a conversion by molar mass, not a printed value.

Usually MIC stands for the lowest concentration found to suppress growth. Regarding `CCn1cc(C(=O)O)c(=O)c2ccc(-c3ccncc3)nc21`, the MIC in experiment [1] stood at 0.78 µg/mL (≈ 2.64 µM); in experiment [2] it was 12.5 µg/mL (≈ 42.3 µM); in [3] it was 1.56 µg/mL (≈ 5.28 µM).

One may read the ED50 as the midpoint of the dose-response relation. Turning to `O=C(O)c1cn(CCF)c2nc(-c3ccncc3)c(F)cc2c1=O`, the MIC came out at 0.2 µg/mL (≈ 0.604 µM) in experiment [1]; 1.56 µg/mL (≈ 4.71 µM) in [2]; 0.39 µg/mL (≈ 1.18 µM) in experiment [3]; 0.1 µg/mL (≈ 0.302 µM) in [7]; 1.56 µg/mL (≈ 4.71 µM) in experiment [8]; 0.39 µg/mL (≈ 1.18 µM) in [9]. The ED50 worked out at 3.37 mg/kg in [4], 4.91 mg/kg in experiment [5] and 14.9 mg/kg in experiment [6].

Regarding `O=C(O)c1cn(C2CC2)c2nc(-c3ccncc3)c(F)cc2c1=O`, the minimal inhibitory concentration (MIC) in [1] was determined as 0.1 µg/mL (≈ 0.307 µM); in experiment [2], 0.78 µg/mL (≈ 2.4 µM); in [3], 0.2 µg/mL (≈ 0.615 µM); in experiment [7] it was 0.05 µg/mL (≈ 0.154 µM); in experiment [8] it was 0.78 µg/mL (≈ 2.4 µM); in experiment [9], 0.1 µg/mL (≈ 0.307 µM). Moreover, the values for the ED50 in [4], in [5] and in experiment [6] were 5.43 mg/kg, 4.48 mg/kg and 15 mg/kg, respectively.

Turning to `CCn1cc(C(=O)O)c(=O)c2ccc(-c3ccncc3)cc21` [ROSOXACIN], the MIC in experiment [1] was 0.39 µg/mL (≈ 1.33 µM); in experiment [2] it was 3.13 µg/mL (≈ 10.6 µM); in experiment [3], 0.78 µg/mL (≈ 2.65 µM); in experiment [7], 0.2 µg/mL (≈ 0.68 µM); in experiment [8] it was 3.13 µg/mL (≈ 10.6 µM); in [9], 0.39 µg/mL (≈ 1.33 µM). Besides, the ED50 in [4] stood at 6.8 mg/kg; in experiment [5], 7.3 mg/kg; in experiment [6], 29.2 mg/kg.

In the case of `CCn1cc(C(=O)O)c(=O)c2cc(F)c(N3CCNCC3)nc21` [ENOXACIN], the MIC came to 0.2 µg/mL (≈ 0.624 µM) in experiment [1]; 0.78 µg/mL (≈ 2.44 µM) in experiment [2]; 0.78 µg/mL (≈ 2.44 µM) in experiment [3]; 0.1 µg/mL (≈ 0.312 µM) in experiment [10]; 0.78 µg/mL (≈ 2.44 µM) in experiment [8]; 0.78 µg/mL (≈ 2.44 µM) in experiment [11]. The ED50 in experiment [4] turned out to be 10 mg/kg; in [5] it was 1.9 mg/kg; in experiment [6], 9 mg/kg.

Consider `C=Cn1cc(C(=O)O)c(=O)c2cc(F)c(N3CCNCC3)nc21`, for which the MIC in experiment [1] is 0.1 µg/mL (≈ 0.314 µM); in [2] it was 0.39 µg/mL (≈ 1.23 µM); in experiment [3], 1.56 µg/mL (≈ 4.9 µM).

Consider `CCn1cc(C(=O)O)c(=O)c2ccc(N3CCNCC3)nc21`, for which the MIC in experiment [1] came to 6.25 µg/mL (≈ 20.7 µM); in experiment [12] it was 12.5 µg/mL (≈ 41.3 µM); in [3], 12.5 µg/mL (≈ 41.3 µM).

For the compound `CCn1cc(C(=O)O)c(=O)c2cc(F)c(-c3ccncc3)nc21`, the MIC came to 0.2 µg/mL (≈ 0.638 µM) in [1], 3.13 µg/mL (≈ 9.99 µM) in [2] and 0.39 µg/mL (≈ 1.24 µM) in [3].

For `C=Cn1cc(C(=O)O)c(=O)c2cc(F)c(-c3ccncc3)nc21`, the results for the MIC in [1], in experiment [2] and in experiment [3] were 0.78 µg/mL (≈ 2.51 µM), 6.25 µg/mL (≈ 20.1 µM) and 1.56 µg/mL (≈ 5.01 µM), respectively.

In the case of `O=C(O)c1cn(CCF)c2nc(N3CCNCC3)c(F)cc2c1=O`, the MIC in experiment [1] was 0.2 µg/mL (≈ 0.591 µM); in experiment [2], 0.78 µg/mL (≈ 2.31 µM); in experiment [3], 0.39 µg/mL (≈ 1.15 µM).

As for `O=C(O)c1cn(CCO)c2nc(-c3ccncc3)c(F)cc2c1=O`, the MIC worked out at 1.56 µg/mL (≈ 4.74 µM) in experiment [1], 50 µg/mL (≈ 152 µM) in experiment [2] and 50 µg/mL (≈ 152 µM) in experiment [3].
